In ChEMBL document CHEMBL1671856, “Chemical target validation studies of aminopeptidase in malaria parasites using alpha-aminoalkylphosphonate and phosphonopeptide inhibitors” (Antimicrob Agents Chemother, 2008):

How the values were obtained:
[1] = biological target: T1, Leucine aminopeptidase (Plasmodium falciparum 3D7) (UniProt Q8IL11); test: Inhibition of leucyl aminopeptidase activity in Plasmodium falciparum 3D7 at 10 uM using Leu-AMC as a substrate by spectrophotometer
T1 sequence (whole entry): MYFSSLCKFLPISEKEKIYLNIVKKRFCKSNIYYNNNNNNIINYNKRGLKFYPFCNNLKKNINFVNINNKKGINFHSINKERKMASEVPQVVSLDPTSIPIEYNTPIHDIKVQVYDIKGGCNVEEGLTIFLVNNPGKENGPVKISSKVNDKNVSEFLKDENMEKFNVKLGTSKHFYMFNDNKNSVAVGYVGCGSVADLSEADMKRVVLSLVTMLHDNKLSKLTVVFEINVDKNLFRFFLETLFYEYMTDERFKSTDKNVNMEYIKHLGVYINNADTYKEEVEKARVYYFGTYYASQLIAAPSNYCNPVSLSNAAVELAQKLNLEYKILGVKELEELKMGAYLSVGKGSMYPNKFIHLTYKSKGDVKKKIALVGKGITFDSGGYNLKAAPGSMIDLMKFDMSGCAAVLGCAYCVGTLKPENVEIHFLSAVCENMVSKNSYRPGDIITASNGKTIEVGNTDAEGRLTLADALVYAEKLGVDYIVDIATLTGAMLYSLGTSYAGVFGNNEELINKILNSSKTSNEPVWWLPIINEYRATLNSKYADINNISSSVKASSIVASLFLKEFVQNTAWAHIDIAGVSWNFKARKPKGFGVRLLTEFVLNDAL
Outline: (§1)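 Cytosolic extract came from free parasites released from infected erythrocytes, then three freeze-thaw cycles and centrifugation at 12,000 x g, 4°C, 20 min. Extract (25 µg/ml final) was preincubated with 0.1 or 10 µM inhibitor in 50 mM Tris-Cl pH 8.0, with or without 1 mM CoCl2, for 15 min at 37°C. Leu-AMC or Ala-AMC (10 µM final) was added. AMC release was read over 30 min (ex 370/em 440 nm).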

[2] = biological target: T1, Leucine aminopeptidase (Plasmodium falciparum 3D7); test: Inhibition of leucyl aminopeptidase activity in Plasmodium falciparum 3D7 at 0.1 uM using Leu-AMC as a substrate by spectrophotometer in presence of 1 mM CoCl2
Plasmodium falciparum [3] = test: Inhibition of alanyl aminopeptidase activity in Plasmodium falciparum 3D7 at 0.1 uM using Ala-AMC as a substrate by spectrophotometer; outline: as §1
[4] = biological target: T1, Leucine aminopeptidase (Plasmodium falciparum 3D7); test: Inhibition of leucyl aminopeptidase activity in Plasmodium falciparum 3D7 at 0.1 uM using Leu-AMC as a substrate by spectrophotometer; outline: as §1
Plasmodium falciparum [5] = test: Inhibition of alanyl aminopeptidase activity in Plasmodium falciparum 3D7 at 10 uM using Ala-AMC as a substrate by spectrophotometer; outline: as §1
Plasmodium falciparum [6] = test: Antimalarial activity against Plasmodium falciparum 3D7 infected in O-positive human erythrocytes after 72 hrs; format: functional, organism-based; details: 3D7, 72 h
Outline: (§2)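 Asynchronous asexual blood-stage P. falciparum 3D7 were cultured in O+ erythrocytes and exposed to compounds for 72 h. Growth was read by the spectrophotometric parasite lactate dehydrogenase absorbance assay. IC50 values were determined graphically from dose-response curves.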

[7] = biological target: T1, Leucine aminopeptidase (Plasmodium falciparum 3D7); test: Inhibition of leucyl aminopeptidase activity in Plasmodium falciparum 3D7 at 10 uM using Leu-AMC as a substrate by spectrophotometer in presence of 1 mM CoCl2
[8] = Inhibition of porcine kidney leucyl aminopeptidase; set-up: species or system Sus scrofa
Aminopeptidase N = biological target: T2, Aminopeptidase N (Sus scrofa, UniProt P15145); test: Inhibition of pig kidney microsomal aminopeptidase N
T2 sequence (P15145 whole entry): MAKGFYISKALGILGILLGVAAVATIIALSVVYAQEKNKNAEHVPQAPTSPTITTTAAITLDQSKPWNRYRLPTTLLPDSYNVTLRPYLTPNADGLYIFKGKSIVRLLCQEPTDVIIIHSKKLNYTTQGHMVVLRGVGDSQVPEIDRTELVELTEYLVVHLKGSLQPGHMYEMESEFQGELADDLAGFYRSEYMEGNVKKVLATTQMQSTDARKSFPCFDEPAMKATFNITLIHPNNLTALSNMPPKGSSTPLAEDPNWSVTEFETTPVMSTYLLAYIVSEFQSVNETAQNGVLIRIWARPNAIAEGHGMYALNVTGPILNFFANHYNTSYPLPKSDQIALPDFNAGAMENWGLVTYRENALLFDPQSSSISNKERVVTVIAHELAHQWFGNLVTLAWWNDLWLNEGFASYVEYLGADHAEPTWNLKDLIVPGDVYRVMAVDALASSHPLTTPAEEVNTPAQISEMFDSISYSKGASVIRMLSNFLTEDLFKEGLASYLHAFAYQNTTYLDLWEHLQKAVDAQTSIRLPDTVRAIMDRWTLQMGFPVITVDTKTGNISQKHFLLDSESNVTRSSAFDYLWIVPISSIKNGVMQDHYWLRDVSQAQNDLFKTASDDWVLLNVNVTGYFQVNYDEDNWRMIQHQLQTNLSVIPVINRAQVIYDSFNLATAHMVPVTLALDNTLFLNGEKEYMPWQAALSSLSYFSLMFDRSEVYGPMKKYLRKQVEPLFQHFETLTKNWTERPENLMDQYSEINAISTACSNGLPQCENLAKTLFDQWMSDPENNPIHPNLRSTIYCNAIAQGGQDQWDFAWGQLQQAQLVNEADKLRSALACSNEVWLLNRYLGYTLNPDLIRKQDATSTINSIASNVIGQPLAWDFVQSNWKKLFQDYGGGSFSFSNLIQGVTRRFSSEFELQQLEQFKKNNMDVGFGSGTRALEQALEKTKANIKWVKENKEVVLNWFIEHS

Plasmodium falciparum [9] = test: Antimalarial activity against Plasmodium falciparum 3D7 infected in O-positive human erythrocytes assessed as growth inhibition by LDH assay; format: functional; outline: as §2
[10] = biological target: T1, Leucine aminopeptidase (Plasmodium falciparum 3D7); test: Inhibition of leucyl aminopeptidase activity in Plasmodium falciparum 3D7 harboring tPfAP-M17 gene at 0.1 uM using Leu-AMC as a substrate by spectrophotometer in presence of 1 mM CoCl2

| SMILES | inhibition [1] | IC50 (Plasmodium falciparum [6]) | inhibition (INH) (Plasmodium falciparum [9]) | further results |
| --- | --- | --- | --- | --- |
| CC(CCNC(=O)C(N)Cc1ccccc1)P(=O)(O)O (stereo unspecified) | 4% | 135 µM | – | inhibition [2]: 1%; inhibition at 0.1 µM (Plasmodium falciparum [3]): 0%; inhibition [4]: 0%; inhibition at 10 µM (Plasmodium falciparum [5]): 0%; inhibition [7]: 0% |
| N[C@@H](C1CCCCC1)P(=O)(O)O | 12% | 54 µM | – | Ki [8]: 7.89 µM; inhibition [2]: 50%; inhibition at 0.1 µM (Plasmodium falciparum [3]): 2%; inhibition [4]: 0%; inhibition at 10 µM (Plasmodium falciparum [5]): 8%; Ki (Aminopeptidase N): 161 µM; inhibition [7]: 67% |
| NC(c1ccc2ccccc2c1)C(O)P(=O)(O)O (stereo unspecified) | 17% | > 128 µM | 11% | – |
| CCC(CC)[C@H](N)P(=O)(O)O | 10% | > 256 µM | 15% | – |
| CC(C)C[C@H](N)[C@@H](N)P(=O)(O)O | 6% | > 256 µM | 14% | – |
| Cl.NC(Cc1ccccc1)C(=O)NCCC(O)P(=O)(O)O (stereo unspecified) | 9% | > 256 µM | 10% | – |
| CC(C)C(NC(=O)C(N)Cc1ccccc1)P(=O)(O)O (stereo unspecified) | 12% | > 256 µM | 7% | – |
| N[C@H](C1CCCCC1)P(=O)(O)O | 8% | > 256 µM | 7% | Ki [8]: 6.96 µM; Ki (Aminopeptidase N): > 2000 µM |
| CCC(C)C(N)C(O)P(=O)(O)O (stereo unspecified) | 5% | > 256 µM | 1% | – |
| CCC(CC)[C@@H](N)P(=O)(O)O | 6% | > 256 µM | 0% | – |
| NC(c1ccccc1)C(O)P(=O)(O)O (stereo unspecified) | 5% | > 256 µM | 0% | – |
| CC(C)C[C@@H](N)P(=O)(O)O | 2% | > 256 µM | 1% | Ki (Aminopeptidase N): 53 µM |
| NC(CCc1ccccc1)P(=O)(O)O (racemic) | 93% | 22 µM | – | Ki [8]: 0.14 µM; inhibition [2]: 41%; inhibition at 0.1 µM (Plasmodium falciparum [3]): 15%; inhibition [4]: 15%; inhibition [10]: 27%; inhibition at 10 µM (Plasmodium falciparum [5]): 95%; inhibition [7]: 92% |
| NC(CCc1ccccc1)P(=O)(O)Oc1ccccc1 (racemic) | 90% | 25 µM | – | inhibition [2]: 19%; inhibition at 0.1 µM (Plasmodium falciparum [3]): 12%; inhibition [4]: 8%; inhibition at 10 µM (Plasmodium falciparum [5]): 92%; inhibition [7]: 73% |
| COc1ccc(C(N)P(=O)(O)O)cc1O (racemic) | 39% | 65 µM | – | inhibition [2]: 46%; inhibition at 0.1 µM (Plasmodium falciparum [3]): 0%; inhibition [4]: 5%; inhibition at 10 µM (Plasmodium falciparum [5]): 43%; inhibition [7]: 71% |
| NC(CC1CCCCC1)P(=O)(O)O (racemic) | 27% | 119 µM | – | Ki [8]: 0.75 µM; inhibition [2]: 21%; inhibition at 0.1 µM (Plasmodium falciparum [3]): 0%; inhibition [4]: 3%; inhibition at 10 µM (Plasmodium falciparum [5]): 20%; Ki (Aminopeptidase N): 54.7 µM; inhibition [7]: 69% |
| COc1ccc(C(N)P(=O)(O)O)cc1OC (racemic) | 71% | 53 µM | – | inhibition [2]: 20%; inhibition at 0.1 µM (Plasmodium falciparum [3]): 0%; inhibition [4]: 6%; inhibition at 10 µM (Plasmodium falciparum [5]): 76%; inhibition [7]: 70% |
| COc1ccc(C(N)P(=O)(O)O)cc1 (racemic) | 43% | 57 µM | – | inhibition [2]: 38%; inhibition at 0.1 µM (Plasmodium falciparum [3]): 2%; inhibition [4]: 2%; inhibition at 10 µM (Plasmodium falciparum [5]): 52%; inhibition [7]: 73% |
| NC(c1cccc(O)c1)P(=O)(O)O (racemic) | 6% | > 256 µM | 34% | – |
| NC(CC1CCCC1)P(=O)(O)O (racemic) | 37% | > 256 µM | 17% | – |

| SMILES | inhibition [1] | IC50 (Plasmodium falciparum [6]) | inhibition (INH) (Plasmodium falciparum [9]) | further results |
| --- | --- | --- | --- | --- |
| NC(c1ccc(O)cc1)P(=O)(O)O (racemic) | 8% | > 256 µM | 14% | – |
| NC(C1CCC1)P(=O)(O)O (racemic) | 6% | > 256 µM | 8% | – |
| NC(c1ccc(O)c(O)c1)P(=O)(O)O (racemic) | 7% | > 256 µM | 5% | – |
| NC(Cc1ccc(O)cc1)P(=O)(O)O (racemic) | 8% | > 256 µM | 1% | – |
| NC(C1CC1)P(=O)(O)O (racemic) | 6% | > 256 µM | 0% | – |
| CCC(C)C(N)P(=O)(O)O (stereo in doubt; D28) [listing 1 of 2 here] | – | > 256 µM | 22% | – |
| CCC(C)C(N)P(=O)(O)O (stereo in doubt; D28) [listing 2 of 2 here] | 9% | – | – | – |
| CCC(C)C(N)P(=O)(O)O (stereo in doubt; D29) [listing 1 of 2 here] | – | – | 0% | – |
| CCC(C)C(N)P(=O)(O)O (stereo in doubt; D29) [listing 2 of 2 here] | 9% | – | – | – |
| CCCC(C)C(N)P(=O)(O)O (stereo in doubt; D30) [listing 1 of 2 here] | – | > 256 µM | 14% | – |
| CCCC(C)C(N)P(=O)(O)O (stereo in doubt; D30) [listing 2 of 2 here] | 11% | – | – | – |
| CCCC(C)C(N)P(=O)(O)O (stereo in doubt; D31) [listing 1 of 2 here] | – | – | 2% | – |
| CCCC(C)C(N)P(=O)(O)O (stereo in doubt; D31) [listing 2 of 2 here] | 3% | – | – | – |
| CCCCC(CC)C(N)P(=O)(O)O (stereo in doubt; D32) [listing 1 of 2 here] | – | – | 0% | – |
| CCCCC(CC)C(N)P(=O)(O)O (stereo in doubt; D32) [listing 2 of 2 here] | 1% | – | – | – |
| CCCCC(CC)C(N)P(=O)(O)O (stereo in doubt; D33) [listing 1 of 2 here] | – | > 256 µM | 17% | – |
| CCCCC(CC)C(N)P(=O)(O)O (stereo in doubt; D33) [listing 2 of 2 here] | 11% | – | – | – |
| CC(C)C[C@H](N)P(=O)(O)O [LEUCINE PHOSPHONIC ACID] | 15% | > 128 µM | 30% | inhibition [2]: 9%; inhibition at 0.1 µM (Plasmodium falciparum [3]): 0%; inhibition [4]: 0%; inhibition at 10 µM (Plasmodium falciparum [5]): 24%; inhibition [7]: 52% |
| CC(C)C[C@H](NC(=O)[C@@H](O)[C@H](N)Cc1ccccc1)C(=O)O [UBENIMEX] | 98% | – | – | inhibition [2]: 6%; inhibition at 0.1 µM (Plasmodium falciparum [3]): 29%; inhibition [4]: 33%; inhibition [10]: 47%; inhibition at 10 µM (Plasmodium falciparum [5]): 97%; inhibition [7]: 93% |
